From ChEMBL document CHEMBL1138050, “Furan-2-ylmethylene thiazolidinediones as novel, potent, and selective inhibitors of phosphoinositide 3-kinase gamma” (J Med Chem, 2006)

How the values were obtained:
[1] = biological target: Cyclin-dependent kinase 5/CDK5 activator 1 (Homo sapiens) (UniProt Q00535+Q15078); assay: Residual activity at human CDK5/p35 at 10 uM in presence of 10 uM ATP relative to control; format: protein-complex assay
Method in brief: (§1)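 Panel of Ser/Thr and Tyr protein kinases, each tested with 10 µM compound in the presence of 10 µM ATP; activity expressed relative to control.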

[2] = biological target: Inhibitor of nuclear factor kappa-B kinase subunit alpha (Homo sapiens) (UniProt O15111); assay: Residual activity at human IKKalpha at 10 uM in presence of 10 uM ATP relative to control; method in brief: as §1
[3] = biological target: Phosphatidylinositol 4,5-bisphosphate 3-kinase catalytic subunit alpha isoform (Homo sapiens, UniProt P42336); assay: Inhibition of human PI3Kalpha
[4] = biological target: Protein kinase C epsilon type (Homo sapiens) (UniProt Q02156); assay: Residual activity at human PKCepsilon at 10 uM in presence of 10 uM ATP relative to control
Method in brief: (§2)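 Single-concentration counter-screen across a panel of 80 Ser/Thr and Tyr protein kinases. Compound was tested at 10 µM with ATP at 10 µM. Activity remaining in each kinase is expressed relative to control.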

[5] = biological target: Tyrosine-protein kinase receptor UFO (Homo sapiens) (UniProt P30530); assay: Residual activity at human Axl at 10 uM in presence of 10 uM ATP relative to control; method in brief: as §1
[6] = biological target: Insulin-like growth factor 1 receptor (Homo sapiens) (UniProt P08069); assay: Residual activity at human IGF1R at 10 uM in presence of 10 uM ATP relative to control; method in brief: as §1
[7] = biological target: Tyrosine-protein kinase ABL2 (Mus musculus) (UniProt Q4JIM5); assay: Residual activity at mouse Arg at 10 uM in presence of 10 uM ATP relative to control; method in brief: as §2
[8] = biological target: Serine/threonine-protein kinase Sgk1 (Homo sapiens) (UniProt O00141); assay: Residual activity at human SGK at 10 uM in presence of 10 uM ATP relative to control; method in brief: as §2
[9] = biological target: BDNF/NT-3 growth factors receptor (Homo sapiens) (UniProt Q16620); assay: Residual activity at human TrkB at 10 uM in presence of 10 uM ATP relative to control; method in brief: as §2
[10] = Metabolism in human microsome after 1 hr; format: ADME; settings: microsomes, read-out: Activity
[11] = test system: THP-1; assay: Inhibition of MCP1-induced PKB/Akt phosphorylation in THP1 cells; format: functional, cell-based; settings: Homo sapiens
Method in brief: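 THP-1 monocytes starved 3 h in serum-free medium and pretreated with inhibitor or DMSO (15 min in methods; 20 min in figure legend). Stimulated with 100 nM MCP-1/CCL2 for 30 s, or with 50 ng/mL CSF-1 for 5 min. Phospho-Ser-473 and total Akt detected by Western blot and quantified.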

[12] = test system: THP-1; assay: Inhibition of MCP1-induced chemotaxis of THP1 cells; format: functional, cell-based; settings: Homo sapiens
[13] = biological target: Ribosomal protein S6 kinase alpha-1 (Homo sapiens) (UniProt Q15418); assay: Residual activity at human Rsk1 at 10 uM in presence of 10 uM ATP relative to control; method in brief: as §2
[14] = biological target: Tyrosine-protein kinase Lyn (Homo sapiens) (UniProt P07948); assay: Residual activity at human Lyn at 10 uM in presence of 10 uM ATP relative to control; method in brief: as §2
[15] = biological target: Insulin receptor (Homo sapiens) (UniProt P06213); assay: Residual activity at human IR at 10 uM in presence of 10 uM ATP relative to control; method in brief: as §1
[16] = biological target: Fibroblast growth factor receptor 3 (Homo sapiens) (UniProt P22607); assay: Residual activity at human FGFR3 at 10 uM in presence of 10 uM ATP relative to control; method in brief: as §1
[17] = biological target: Dual specificity mitogen-activated protein kinase kinase 4 (Mus musculus) (UniProt P47809); assay: Residual activity at mouse MKK4 at 10 uM in presence of 10 uM ATP relative to control; method in brief: as §2
[18] = biological target: Serine/threonine-protein kinase N2 (Homo sapiens) (UniProt Q16513); assay: Residual activity at human PRK2 at 10 uM in presence of 10 uM ATP relative to control; method in brief: as §2
[19] = biological target: Calcium/calmodulin-dependent protein kinase type IV (Homo sapiens) (UniProt Q16566); assay: Residual activity at human CaMK4 at 10 uM in presence of 10 uM ATP relative to control; method in brief: as §1
[20] = biological target: Serine/threonine-protein kinase Chk1 (Homo sapiens) (UniProt O14757); assay: Residual activity at human Chk1 at 10 uM in presence of 10 uM ATP relative to control; method in brief: as §1
[21] = test system: THP-1; assay: Inhibition of CSF-1-induced PKB/Akt phosphorylation in THP1 cells; settings: Homo sapiens
[22] = biological target: Ribosomal protein S6 kinase alpha-2 (Homo sapiens) (UniProt Q15349); assay: Residual activity at human Rsk2 at 10 uM in presence of 10 uM ATP relative to control; method in brief: as §2
[23] = biological target: Tyrosine-protein kinase Blk (Mus musculus) (UniProt P16277); assay: Residual activity at mouse Blk at 10 uM in presence of 10 uM ATP relative to control; method in brief: as §2
[24] = biological target: Cyclin-dependent kinase 2/cyclin A (Homo sapiens) (UniProt P24941+P20248+P78396); assay: Residual activity at human CDK2/CyclinA at 10 uM in presence of 10 uM ATP relative to control; format: protein-complex assay; method in brief: as §1
[25] = biological target: Protein kinase C eta type (Homo sapiens) (UniProt P24723); assay: Residual activity at human PKCeta at 10 uM in presence of 10 uM ATP relative to control; method in brief: as §2
[26] = biological target: RAC-beta serine/threonine-protein kinase (Homo sapiens) (UniProt P31751); assay: Residual activity at human PKBbeta at 10 uM in presence of 10 uM ATP relative to control; method in brief: as §2
[27] = biological target: Tyrosine-protein kinase Yes (Homo sapiens) (UniProt P07947); assay: Inhibition of human Yes at 10 uM in presence of 10 uM ATP relative to control; design: scale not given: the % may be the effect or the level left; method in brief: as §1
[28] = biological target: Tyrosine-protein kinase ABL1 (Homo sapiens) (UniProt P00519); assay: Residual activity at human Abl at 10 uM in presence of 10 uM ATP relative to control; method in brief: as §1
[29] = Cmax in rat at 10 mg/kg, iv; format: ADME, organism-based; design: dose 10 mg/kg, route intravenous; settings: in vivo
Method in brief: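 Rats given a single 10 mg/kg dose, intravenously or orally. The compound was given as its potassium salt, prepared with KOH in THF/water, for the in vivo work.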

[30] = biological target: Dual specificity mitogen-activated protein kinase kinase 1 (Homo sapiens) (UniProt Q02750); assay: Residual activity at human MEK1 at 10 uM in presence of 10 uM ATP relative to control; method in brief: as §2
[31] = biological target: Mitogen-activated protein kinase 8 (Homo sapiens) (UniProt P45983); assay: Residual activity at human JNK1alpha1 at 10 uM in presence of 10 uM ATP relative to control; method in brief: as §2
[32] = biological target: Serine/threonine-protein kinase D2 (Homo sapiens) (UniProt Q9BZL6); assay: Residual activity at human PKD2 at 10 uM in presence of 10 uM ATP relative to control; method in brief: as §2

Sequence of Calcium/calmodulin-dependent protein kinase type IV (Homo sapiens) (Q16566 whole entry): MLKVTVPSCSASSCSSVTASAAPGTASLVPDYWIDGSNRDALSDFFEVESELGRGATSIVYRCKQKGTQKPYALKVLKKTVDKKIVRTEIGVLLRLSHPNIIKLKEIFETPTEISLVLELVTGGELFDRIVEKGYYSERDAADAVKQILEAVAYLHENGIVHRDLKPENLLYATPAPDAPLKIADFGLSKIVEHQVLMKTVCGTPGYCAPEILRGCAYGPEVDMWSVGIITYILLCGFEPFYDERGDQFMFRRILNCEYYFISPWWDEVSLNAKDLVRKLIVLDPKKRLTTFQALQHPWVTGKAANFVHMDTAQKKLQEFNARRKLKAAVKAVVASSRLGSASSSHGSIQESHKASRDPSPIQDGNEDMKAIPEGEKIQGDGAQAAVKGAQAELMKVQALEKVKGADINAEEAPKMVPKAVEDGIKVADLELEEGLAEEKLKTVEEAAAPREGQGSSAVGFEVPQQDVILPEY
Sequence of Dual specificity mitogen-activated protein kinase kinase 4 (Mus musculus) (P47809 whole entry): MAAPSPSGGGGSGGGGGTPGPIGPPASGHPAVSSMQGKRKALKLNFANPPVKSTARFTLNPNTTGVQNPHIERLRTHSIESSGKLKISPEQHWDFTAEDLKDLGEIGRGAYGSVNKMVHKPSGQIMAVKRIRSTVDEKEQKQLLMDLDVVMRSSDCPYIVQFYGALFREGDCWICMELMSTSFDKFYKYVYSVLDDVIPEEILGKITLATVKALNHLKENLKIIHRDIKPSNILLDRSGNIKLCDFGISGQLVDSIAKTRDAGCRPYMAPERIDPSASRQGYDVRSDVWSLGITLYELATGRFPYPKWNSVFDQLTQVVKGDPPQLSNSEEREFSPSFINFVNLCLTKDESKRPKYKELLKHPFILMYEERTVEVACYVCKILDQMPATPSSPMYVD
Sequence of Dual specificity mitogen-activated protein kinase kinase 1 (Homo sapiens) (Q02750 whole entry): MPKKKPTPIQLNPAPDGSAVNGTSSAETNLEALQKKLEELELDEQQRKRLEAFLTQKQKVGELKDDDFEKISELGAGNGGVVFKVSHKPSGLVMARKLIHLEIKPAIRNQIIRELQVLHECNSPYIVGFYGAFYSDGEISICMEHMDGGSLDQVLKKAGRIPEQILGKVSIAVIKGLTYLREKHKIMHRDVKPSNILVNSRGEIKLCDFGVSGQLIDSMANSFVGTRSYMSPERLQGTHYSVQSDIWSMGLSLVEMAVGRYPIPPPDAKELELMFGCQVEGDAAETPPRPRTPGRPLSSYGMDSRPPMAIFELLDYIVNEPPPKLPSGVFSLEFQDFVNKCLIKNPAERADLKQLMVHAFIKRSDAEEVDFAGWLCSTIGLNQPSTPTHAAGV
Sequence of Tyrosine-protein kinase ABL2 (Mus musculus) (Q4JIM5 whole entry): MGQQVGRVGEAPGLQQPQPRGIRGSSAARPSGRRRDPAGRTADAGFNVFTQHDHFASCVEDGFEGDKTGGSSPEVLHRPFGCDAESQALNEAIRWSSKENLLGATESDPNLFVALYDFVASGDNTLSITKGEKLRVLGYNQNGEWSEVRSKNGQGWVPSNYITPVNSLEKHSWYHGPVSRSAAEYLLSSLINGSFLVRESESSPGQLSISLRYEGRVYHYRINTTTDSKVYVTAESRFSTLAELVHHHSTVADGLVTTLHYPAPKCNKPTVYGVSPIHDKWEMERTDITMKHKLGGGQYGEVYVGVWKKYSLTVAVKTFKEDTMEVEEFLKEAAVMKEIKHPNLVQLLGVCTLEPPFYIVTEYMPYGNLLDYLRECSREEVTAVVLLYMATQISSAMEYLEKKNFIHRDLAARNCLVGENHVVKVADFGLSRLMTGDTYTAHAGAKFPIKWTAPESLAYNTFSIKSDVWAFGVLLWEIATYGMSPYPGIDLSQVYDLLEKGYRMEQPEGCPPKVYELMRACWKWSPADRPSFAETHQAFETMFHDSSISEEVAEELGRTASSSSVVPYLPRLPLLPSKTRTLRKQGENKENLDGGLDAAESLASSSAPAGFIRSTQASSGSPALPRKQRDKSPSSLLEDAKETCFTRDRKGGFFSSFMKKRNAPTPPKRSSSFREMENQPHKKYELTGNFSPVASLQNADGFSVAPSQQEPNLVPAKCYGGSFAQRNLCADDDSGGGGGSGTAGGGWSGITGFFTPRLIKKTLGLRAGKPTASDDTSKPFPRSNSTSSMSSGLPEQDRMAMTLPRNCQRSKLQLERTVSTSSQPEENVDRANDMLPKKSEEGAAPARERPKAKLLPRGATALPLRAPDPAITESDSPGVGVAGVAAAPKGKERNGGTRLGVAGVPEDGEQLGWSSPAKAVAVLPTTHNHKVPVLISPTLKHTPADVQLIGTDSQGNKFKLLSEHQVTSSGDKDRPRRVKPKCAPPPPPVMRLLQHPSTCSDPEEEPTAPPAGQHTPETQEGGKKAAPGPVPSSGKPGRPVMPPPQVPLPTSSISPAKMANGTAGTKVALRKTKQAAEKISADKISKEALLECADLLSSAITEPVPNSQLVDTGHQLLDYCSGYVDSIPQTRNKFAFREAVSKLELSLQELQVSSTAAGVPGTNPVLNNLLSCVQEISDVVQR
Sequence of Fibroblast growth factor receptor 3 (Homo sapiens) (P22607 23-806 limits assumed): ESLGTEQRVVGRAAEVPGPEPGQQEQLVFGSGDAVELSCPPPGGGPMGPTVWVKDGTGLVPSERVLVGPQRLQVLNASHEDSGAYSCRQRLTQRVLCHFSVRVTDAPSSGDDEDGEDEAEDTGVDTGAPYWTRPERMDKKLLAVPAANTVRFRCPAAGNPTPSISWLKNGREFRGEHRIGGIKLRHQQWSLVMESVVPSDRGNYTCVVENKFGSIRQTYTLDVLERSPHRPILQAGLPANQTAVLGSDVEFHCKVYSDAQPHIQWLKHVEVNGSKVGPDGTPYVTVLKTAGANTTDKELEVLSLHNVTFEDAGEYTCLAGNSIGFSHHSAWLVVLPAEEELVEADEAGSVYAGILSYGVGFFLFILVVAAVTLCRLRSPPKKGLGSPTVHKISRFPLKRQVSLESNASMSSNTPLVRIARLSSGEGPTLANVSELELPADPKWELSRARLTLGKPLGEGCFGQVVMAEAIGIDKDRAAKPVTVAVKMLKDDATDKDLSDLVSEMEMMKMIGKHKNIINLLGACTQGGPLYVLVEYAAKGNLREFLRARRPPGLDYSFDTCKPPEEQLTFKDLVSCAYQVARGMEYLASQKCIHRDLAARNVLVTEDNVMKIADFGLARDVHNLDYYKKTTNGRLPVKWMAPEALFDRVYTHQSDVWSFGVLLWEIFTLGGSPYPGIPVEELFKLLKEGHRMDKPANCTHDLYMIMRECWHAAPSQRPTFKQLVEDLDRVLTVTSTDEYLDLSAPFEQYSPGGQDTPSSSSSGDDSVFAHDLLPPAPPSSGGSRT
Sequence of Protein kinase C epsilon type (Homo sapiens) (Q02156 whole entry): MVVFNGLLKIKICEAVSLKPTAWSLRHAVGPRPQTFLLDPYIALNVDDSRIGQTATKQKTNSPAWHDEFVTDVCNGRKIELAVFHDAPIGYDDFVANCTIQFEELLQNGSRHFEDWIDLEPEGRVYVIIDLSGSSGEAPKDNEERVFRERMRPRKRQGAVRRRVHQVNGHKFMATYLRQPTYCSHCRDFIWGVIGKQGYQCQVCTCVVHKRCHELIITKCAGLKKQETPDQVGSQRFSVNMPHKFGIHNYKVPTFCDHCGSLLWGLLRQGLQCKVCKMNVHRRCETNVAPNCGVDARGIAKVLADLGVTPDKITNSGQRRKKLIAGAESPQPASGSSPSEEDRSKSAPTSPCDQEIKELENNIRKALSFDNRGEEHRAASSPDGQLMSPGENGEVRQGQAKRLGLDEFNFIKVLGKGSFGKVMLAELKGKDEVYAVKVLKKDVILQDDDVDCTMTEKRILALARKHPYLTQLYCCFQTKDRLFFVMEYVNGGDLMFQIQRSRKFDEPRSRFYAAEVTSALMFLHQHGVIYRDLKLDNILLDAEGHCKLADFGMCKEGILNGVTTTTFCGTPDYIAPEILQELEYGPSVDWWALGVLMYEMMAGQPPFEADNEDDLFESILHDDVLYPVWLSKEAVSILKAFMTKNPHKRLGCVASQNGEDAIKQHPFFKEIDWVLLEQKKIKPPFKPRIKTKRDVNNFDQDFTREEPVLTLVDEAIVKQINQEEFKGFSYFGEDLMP
Sequence of Inhibitor of nuclear factor kappa-B kinase subunit alpha (Homo sapiens) (O15111 whole entry, canonical isoform): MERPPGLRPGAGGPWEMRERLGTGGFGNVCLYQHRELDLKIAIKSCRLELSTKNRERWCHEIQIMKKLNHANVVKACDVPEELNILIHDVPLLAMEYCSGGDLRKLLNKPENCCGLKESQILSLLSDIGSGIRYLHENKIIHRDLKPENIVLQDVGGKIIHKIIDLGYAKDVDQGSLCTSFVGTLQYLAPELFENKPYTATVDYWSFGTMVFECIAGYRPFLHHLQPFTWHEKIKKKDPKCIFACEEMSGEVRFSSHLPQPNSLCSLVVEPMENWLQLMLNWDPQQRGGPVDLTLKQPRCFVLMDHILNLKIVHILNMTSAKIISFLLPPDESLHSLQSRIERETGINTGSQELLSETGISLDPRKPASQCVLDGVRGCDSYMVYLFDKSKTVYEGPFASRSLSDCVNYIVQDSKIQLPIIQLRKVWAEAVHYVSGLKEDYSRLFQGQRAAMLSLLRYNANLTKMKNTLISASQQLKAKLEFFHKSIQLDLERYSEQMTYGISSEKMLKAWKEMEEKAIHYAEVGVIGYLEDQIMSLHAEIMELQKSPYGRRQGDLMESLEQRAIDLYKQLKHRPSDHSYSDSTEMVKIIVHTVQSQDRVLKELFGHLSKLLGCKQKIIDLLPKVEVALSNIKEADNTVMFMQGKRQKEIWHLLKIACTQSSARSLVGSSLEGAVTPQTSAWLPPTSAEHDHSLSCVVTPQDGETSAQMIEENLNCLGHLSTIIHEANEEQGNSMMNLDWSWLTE

Question: Which Activity [1] does the source give for `O=C1NC(=O)/C(=C/c2ccc(-c3ccc(F)cc3O)o2)S1` here?
Answer: The Activity was 83%.

Question: What about the Activity [2] of the same compound?
Answer: Its Activity is 82%.

Question: What about the IC50 [3] of the same compound?
Answer: The IC50 was 940 nM.

Question: What about the Activity [4] of the same compound?
Answer: Its Activity is 93%.

Question: And the Activity [5]?
Answer: The Activity was 74%.

Question: And the Activity [6]?
Answer: Its Activity is 96%.

Question: What about the Activity [7] of the same compound?
Answer: Its Activity is 85%.

Question: And the Activity [8]?
Answer: Its Activity is 98%.

Question: And the Activity [9]?
Answer: The Activity was 98%.

Question: What about the metabolised at 1 h [10] of the same compound?
Answer: Its metabolised at 1 h is 10%.

Question: What about the IC50 [11] of the same compound?
Answer: The IC50 was 400 nM.

Question: What about the IC50 [12] of the same compound?
Answer: Its IC50 is 53000 nM.

Question: What about the Activity [13] of the same compound?
Answer: The Activity was 104%.

Question: What about the Activity [14] of the same compound?
Answer: Its Activity is 101%.

Question: What about the Activity [15] of the same compound?
Answer: Its Activity is 90%.

Question: And the Activity [16]?
Answer: Its Activity is 121%.

Question: What about the Activity [17] of the same compound?
Answer: Its Activity is 85%.

Question: And the Activity [18]?
Answer: The Activity was 95%.

Question: What about the Activity [19] of the same compound?
Answer: Its Activity is 111%.

Question: What about the Activity [20] of the same compound?
Answer: The Activity was 94%.

Question: And the IC50 [21]?
Answer: The IC50 was 4730 nM.

Question: What about the Activity [22] of the same compound?
Answer: The Activity was 86%.

Question: What about the Activity [23] of the same compound?
Answer: Its Activity is 70%.

Question: What about the Activity [24] of the same compound?
Answer: Its Activity is 84%.

Question: And the Activity [25]?
Answer: The Activity was 91%.

Question: And the Activity [26]?
Answer: The Activity was 103%.

Question: What about the Activity [27] of the same compound?
Answer: The Activity was 99%.

Question: What about the Activity [28] of the same compound?
Answer: Its Activity is 92%.

Question: And the Cmax [29]?
Answer: The Cmax was 11400 ng/mL.

Question: What about the Activity [30] of the same compound?
Answer: The Activity was 96%.

Question: And the Activity [31]?
Answer: Its Activity is 97%.

Question: And the Activity [32]?
Answer: The Activity was 91%.
